Data: ChEMBL document CHEMBL3124926, “Identification of highly efficacious glucocorticoid receptor agonists with a potential for reduced clinical bone side effects” (J Med Chem, 2014)

How the values were obtained:
Mus musculus [1] = assay: Toxicity in collagen-induced B10.RIII mouse arthritis model assessed as change in insulin level at 100 mg/kg, po qd for 35 days relative to 1% methylcellulose-treated control; assay type: organism-based; set-up: dose 100 mg/kg, route oral; details: in vivo, 840 h
Method in brief: (§1)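 Female B10.RIII mice were immunized at 12–15 weeks with porcine type II collagen emulsified in complete Freund's adjuvant (100 μg intradermal, tail base). Animals were enrolled at first arthritis signs, 10 per group, and dosed orally once daily for five weeks in 1% methylcellulose. Paws were scored 1–4 each (max 16), with AUC taken. Serum was collected at day 35. Femur cortical thickness was measured by microCT in non-immunized, age-matched mice given the same dosing.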

Mus musculus [2] = assay: Toxicity in collagen-induced B10.RIII mouse arthritis model assessed as change in free fatty acid level at 100 mg/kg, po qd for 35 days relative to 1% methylcellulose-treated control; assay type: organism-based; set-up: dose 100 mg/kg, route oral; details: in vivo, 840 h; method in brief: as §1
Mus musculus [3] = assay: Toxicity in collagen-induced B10.RIII mouse arthritis model assessed as change in triglyceride level at 100 mg/kg, po qd for 35 days relative to 1% methylcellulose-treated control; assay type: organism-based; set-up: dose 100 mg/kg, route oral; details: in vivo, 840 h; method in brief: as §1
Mus musculus [4] = assay: Toxicity in collagen-induced B10.RIII mouse arthritis model assessed as change in body fat at 100 mg/kg, po qd for 35 days relative to 1% methylcellulose-treated control; assay type: organism-based; set-up: dose 100 mg/kg, route oral; details: in vivo, 840 h; method in brief: as §1
Mus musculus [5] = assay: Toxicity in collagen-induced B10.RIII mouse arthritis model assessed as change in AUC at 100 mg/kg, po qd for 35 days relative to 1% methylcellulose-treated control; assay type: organism-based; set-up: dose 100 mg/kg, route oral; details: in vivo, 840 h; method in brief: as §1
[6] = Half life in rat at 5 mg/kg, iv and 30 mg/kg, po; assay type: ADME, organism-based; details: in vivo
Method in brief: (§2)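 Rat PK: 5 mg/kg iv in 80/20 PEG/water and 30 mg/kg po in 80/18/2 PEG/water/Tween.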

[7] = Volume of distribution at steady state in rat at 5 mg/kg, iv and 30 mg/kg, po; assay type: ADME, organism-based; details: in vivo, read-out: Vdss
Method in brief: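 Rat pharmacokinetics: single intravenous dose of 5 mg/kg in 80/20 PEG/water, plus a separate oral dose of 30 mg/kg in 80/18/2 PEG/water/Tween. Steady-state volume of distribution is from the iv arm; clearance, half-life and oral bioavailability come from the same study.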

Rattus norvegicus [8] = assay: Clearance in rat at 5 mg/kg, iv and 30 mg/kg, po; assay type: ADME, organism-based; details: in vivo; method in brief: as §2
Mus musculus [9] = assay: Toxicity in nonimmunized, nondiseased mouse assessed as change in femur cortical thickness at 100 mg/kg, po qd for 35 days relative to 1% methylcellulose-treated control; details: in vivo, 840 h
Mus musculus [10] = assay: Toxicity in collagen-induced B10.RIII mouse arthritis model assessed as change in femur cortical thickness at 100 mg/kg, po qd for 35 days relative to 30% cremophor-treated control; assay type: organism-based; set-up: dose 100 mg/kg, route oral; details: in vivo, 840 h
Method in brief: (§3)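 Female B10.RIII mice were immunized with porcine type II collagen in complete Freund's adjuvant, enrolled at arthritis onset (10/group), and dosed orally once daily for five weeks in 30% cremophor vehicle. Four paws were scored 1–4 (max 16), as AUC. Serum biomarkers were taken at day 35. Femur cortical thickness was measured by microCT in non-immunized, age-matched mice dosed identically.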

Mus musculus [11] = assay: Toxicity in collagen-induced B10.RIII mouse arthritis model assessed as change in insulin level at 100 mg/kg, po qd for 35 days relative to 30% cremophor-treated control; assay type: organism-based; set-up: dose 100 mg/kg, route oral; details: in vivo, 840 h; method in brief: as §3
Mus musculus [12] = assay: Toxicity in collagen-induced B10.RIII mouse arthritis model assessed as change in free fatty acid level at 100 mg/kg, po qd for 35 days relative to 30% cremophor-treated control; assay type: organism-based; set-up: dose 100 mg/kg, route oral; details: in vivo, 840 h; method in brief: as §3
Mus musculus [13] = assay: Toxicity in collagen-induced B10.RIII mouse arthritis model assessed as change in body fat at 100 mg/kg, po qd for 35 days relative to 30% cremophor-treated control; assay type: organism-based; set-up: dose 100 mg/kg, route oral; details: in vivo, 840 h; method in brief: as §3
Mus musculus [14] = assay: Toxicity in collagen-induced B10.RIII mouse arthritis model assessed as change in AUC at 100 mg/kg, po qd for 35 days relative to 30% cremophor-treated control; assay type: organism-based; set-up: dose 100 mg/kg, route oral; details: in vivo, 840 h; method in brief: as §3
[15] = Half life in rat at 2 mg/kg, iv and 30 mg/kg, po; assay type: ADME, organism-based; details: in vivo
Method in brief: (§4)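 Rat PK: 2 mg/kg iv in 80/20 PEG/water and 30 mg/kg po in 80/18/2 PEG/water/Tween.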

Rattus norvegicus [16] = assay: Clearance in rat at 2 mg/kg, iv and 30 mg/kg, po; assay type: ADME, organism-based; details: in vivo; method in brief: as §4
[17] = Volume of distribution at steady state in rat at 2 mg/kg, iv and 30 mg/kg, po; assay type: ADME, organism-based; details: in vivo, read-out: Vdss; method in brief: as §4

half-life [6] [min] | Vd [7] [L/kg] | CL (Rattus norvegicus [8]) [%] | half-life [15] [min] | CL (Rattus norvegicus [16]) [%] | Vd [17] [L/kg] | Structure (SMILES) | Activity (Mus musculus [1]) [%] | Activity (Mus musculus [2]) [%] | Activity (Mus musculus [3]) [%] | Activity (Mus musculus [4]) [%] | Activity (Mus musculus [5]) [%] | Activity (Mus musculus [9]) [%] | Activity (Mus musculus [10]) [%] | Activity (Mus musculus [11]) [%] | Activity (Mus musculus [12]) [%] | Activity (Mus musculus [13]) [%] | Activity (Mus musculus [14]) [%]
36 | 2.1 | 61 | – | – | – | Cc1ccc(F)cc1C(C)(C)C[C@@](O)(Cc1cc2ncncc2[nH]1)C(F)(F)F | 17 | 14 | -14 | 32 | -57 | -6 | – | – | – | – | –
– | – | – | 30 | > 100 | 3.7 | Cc1ccc(F)cc1C(C)(C)C[C@@](O)(Cc1cc2nnccc2[nH]1)C(F)(F)F | – | – | – | – | – | – | -8 | -36 | -2 | 8 | -53
